Source: PubChem BioAssay
Hits are enriched below; roughly 3.6% of the tested compounds scored in any of these assays.
T cruzi repl: blocks replication of Trypanosoma cruzi; T. cruzi beta-gal in NIH3T3, luminescence, 90 h; inhibition, % (concentration not given with the values); 300,000 compounds, 1.4% hits;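 active = mean inhibition across valid replicates above about 55%, limit read from the data; inconclusive = mean below that limit but half or more replicates reach it; inactive = mean below it, under half of replicates reach it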;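 also: signal also drops with host cell toxicity which is not excluded here; higher percent means less beta-gal luminescence so fewer parasites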
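Material: NIH/3T3 host cells with β-galactosidase reporter T. cruzi; Input: 5,000 host fibroblasts per well; Medium: DMEM, 2% fetal bovine serum; Compound: 50 nL DMSO compound solution per well; Schedule: 3 h host attachment, then at least 90 h co-culture; Detection: luminescent β-galactosidase signal after 60 min lysis.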
CSC inhib: blocks cancer stem cells. cancer stem cell-like cells viability, luminescence. inhibition, % at 7.5 µM. 300,000 compounds, 1.1% hits; in the data active = inhibition above about 75%; inconclusive = no clear call, values can overlap the other calls; tested in HMLE shEcad cells
HIF act: HIF pathway transcriptional activation; U2OS HRE-luciferase reporter, luminescence; normalized: DMSO 0%, desferrioxamine 100%; activation, % at 7.5 µM (by protocol); 300,000 compounds, 0.32% hits;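 active = mean activation of at least 10% of the iron chelator positive control signal, with at least half of replicates also reaching 10%; inconclusive = mean and replicate majority disagree about reaching 10%; inactive = mean and most replicates under 10%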
SKKanGAS inh: blocks kanamycin growth of S. pyogenes SKKanGAS strain | BacTiter-Glo, 6 h | inhibition, % at 7.5 µM | 300,000 compounds, 1.3% hits | AID 1662;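 active = mean replicate score, as percent of positive control median, at least 50; inconclusive = mean below 50 but one replicate at or above 50; inactive = mean and every replicate below 50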;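 also: strain carries kanamycin resistance gene driven by streptokinase promoter and grows in 40 µg/ml kanamycin; loss of luminescence reflects streptokinase promoter inhibition or plain growth inhibition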
PfHsp90 set2: growth inhibition of yeast expressing Plasmodium Hsp90 | S. cerevisiae expressing PfHsp90, BacTiter-Glo ATP, 48 h; yeast lacking PDR1 and PDR3 efflux regulators | inhibition, % at 9.4 µM | 310,000 compounds, 0.32% hits | AID 504621;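 active = every replicate shows inhibition above about 80%, whatever the replicate mean, limit read from the data; inconclusive = mean inhibition reaches the set limit but some replicate falls short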
Beta cell apopt: blocks beta cell apoptosis | INS-1E cytokine-induced death, ATP luminescence, 48 h; percent of positive-control rescue, neutral wells zero | protection from apoptosis, % (no concentration beside the values) | 300,000 compounds, 0.8% hits | AID 435005;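 active = Every replicate reaches about 75%, or at least half do and their mean reaches it too, limit read from the data; inconclusive = At least half of replicates reach the limit but their mean does not; inactive = Under half of replicates reach the limit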;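 also: higher means more ATP so stronger rescue from cytokine killing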
Each line names hits and unclear results; the compound was inactive in the other large screens.

Cc1ccccc1-c1nc(CS(=O)(=O)CC(=O)NCCCN2CC(C)CC(C)C2)c(C)o1 (stereo not drawn)	none
C[C@@H]1CC[C@H]2C(=O)N3[C@@H](CC[C@@H](C)[C@@H]3c3ccc(Br)cc3)C(=O)N2[C@H]1c1ccc(Br)cc1	CSC inhib 78.7
COCCNS(=O)(=O)c1ccc(C)c(C)c1C	none
Cc1nnc(C)n1/N=C/c1ccc(O)cc1	none
CCN1C[C@@H]2[C@@H]3C(=O)N(C)C(=O)[C@@H]3[C@](Cc3ccccc3)(C1=O)N2C(=O)c1ccc(F)cc1	none (no result: T cruzi repl, CSC inhib, HIF act, SKKanGAS inh, Beta cell apopt)
O=C(Nc1cccc(F)c1)NC1CCN(Cc2ccccc2)CC1	T cruzi repl 60
COc1ccccc1-c1sc2cc3c(cc2c1C#Cc1cncn1C)OCO3	CSC inhib 138.0 (no result: T cruzi repl, HIF act, SKKanGAS inh)
CCOC(=O)c1sc2ncnc(N3CCN(CC)CC3)c2c1C	T cruzi repl 77.2
NC(=O)c1c(NC(=O)CCCn2cnc([N+](=O)[O-])n2)sc2c1CCCC2	T cruzi repl 60
S=c1[nH]nc(-c2cc(-c3ccccc3)n[nH]2)n1/N=C/c1ccc(Cl)c(Cl)c1	none
NNc1ccc2c(C(F)(F)F)cc(C(F)(F)F)nc2n1	none
O=S(=O)(c1ccc(F)c(F)c1F)N1CCN(c2ncnc3sccc23)CC1	Beta cell apopt 87 (no result: T cruzi repl, HIF act, SKKanGAS inh)
O=C(COc1ncnc2cc([N+](=O)[O-])ccc12)NC(=O)NC1CCCCC1	T cruzi repl 67
CCOC(=O)C1=C(C)NC(C)=C(C(=O)OCC)C1C(=O)OCC(=O)NCc1ccco1	none (no result: T cruzi repl, HIF act, SKKanGAS inh)
Cc1ccc(C(=O)COC(=O)c2ccc(O)cc2)cc1	none
O=C(Nc1cccnc1)c1ccc(-c2ccccc2)cc1	none (no result: PfHsp90 set2)
CCc1cc2c(=O)n(Cc3ccco3)c(SCc3c(C)noc3C)nc2s1	SKKanGAS inh 99
CC(=O)OCCNc1cc(Sc2nc3ccccc3[nH]2)c2nonc2c1[N+](=O)[O-]	T cruzi repl 56, SKKanGAS inh 53
CCCCCCCCCCCCN1[C@@H](CC(=O)OC)c2cc(C(F)(F)F)ccc2S1(=O)=O	none (no result: PfHsp90 set2)
CCC(=O)NC(c1ccc(C)cc1)c1cc([N+](=O)[O-])c2cccnc2c1O (stereo not drawn)	T cruzi repl 63.0, CSC inhib 100.4, SKKanGAS inh 86.6, Beta cell apopt 83.1
Cc1ccc(C)c(NC(=O)CN(C)C(=O)Cn2c(=O)oc3ccccc32)c1	none (no result: Beta cell apopt)
CC(=O)OCCCNc1cc(Sc2nc3ccccc3s2)c2nonc2c1[N+](=O)[O-]	T cruzi repl 69, CSC inhib 76, SKKanGAS inh 91
CC(NCc1ccc(OCc2ccc(Cl)cc2)cc1)C(O)c1ccccc1 (stereo not drawn)	CSC inhib 102
Cc1ccc(-c2ccc(/C=N/NC(N)=S)o2)cc1	none
CC1Cc2cc(S(=O)(=O)N3CCC(C(=O)N4CCN(c5ccccc5F)CC4)CC3)ccc2N1C(=O)C1CC1 (stereo not drawn)	Beta cell apopt 75
COc1cc([N+](=O)[O-])cc(/C=N/NC(=O)c2cc(C)nc3ccccc23)c1O	SKKanGAS inh 106.4
Cc1ccc2nc(Cl)c3cc(C(=O)NCCCN4CCCC4)sc3c2c1	T cruzi repl 68
CN1CCN(c2ccc(S(=O)(=O)N3CCCCC3)cc2NC(=O)COc2ccc([N+](=O)[O-])cc2)CC1	T cruzi repl 58.1
CCCN=C1N(CC)C[C@@H]2[C@@H]3C(=O)N(C)C(=O)[C@@H]3[C@](CC)(C(=O)OC)N12	none (no result: T cruzi repl, CSC inhib, HIF act, SKKanGAS inh, Beta cell apopt)
Cc1cc(/C=C2/SC(=O)NC2=O)c(C)n1-c1ccc(N2CCOCC2)cc1	SKKanGAS inh 90 (no result: CSC inhib)
O=C(CCCn1cnc([N+](=O)[O-])n1)Nc1cccc(O)c1	none (no result: Beta cell apopt)
CCNC(=S)Nc1cc(OCC)c(NC(=O)c2cccs2)cc1OCC	none
O=C(Nc1ccncc1)c1cccc(S(=O)(=O)N2CCN(c3ccc(F)cc3)CC2)c1	T cruzi repl 57.9
CCCCNc1c(-c2ccc(SC(C)CC)c(OC)c2)nc2ccc(C)cn12 (stereo not drawn)	CSC inhib 123.3, SKKanGAS inh 72.1
O=C(COc1ccc(Br)cc1Cl)NC1CCN(Cc2ccccc2)CC1	T cruzi repl 61
CCC(C)COC(=O)C(C#N)c1nc2ccccc2nc1N1CCCCC1 (stereo not drawn)	SKKanGAS inh 53 (no result: PfHsp90 set2)
